The source of these data is ChEMBL document CHEMBL3596176, “Geleganidines A-C, Unusual Monoterpenoid Indole Alkaloids from Gelsemium elegans” (J Nat Prod, 2015).

pIC50: −log10 of the molar value.

The subject of assay [1] is MCF7. Put plainly: Cytotoxicity against human MCF7 cells assessed as inhibition of cell growth after 72 hrs by MTT assay. In kind it is functional, cell-based. Conditions: MCF7, 72 h. The procedure, abridged:
(§1)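 Cells kept in RPMI 1640 plus 10% FBS at 37 °C in humidified 5% CO2. Seeded for 24 h, then exposed to a range of compound concentrations for 72 h. MTT (5 mg/mL solution) added, followed by 4 h incubation. Medium removed and formazan dissolved in DMSO; absorbance at 570 nm. IC50 taken from dose-response curves, reported as mean ± SD.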
(Tetrazolium dyes change colour on reduction, which living cells bring about.)

The nature of assay [2]: Cytotoxicity against rat PC12 cells assessed as inhibition of cell growth after 72 hrs by MTT assay. Format: functional, cell-based. Conditions: PC-12, 72 h. The procedure, abridged: as §1

Consider `C/C=C1\CN[C@H]2C[C@@]3(C(=O)N(OC)c4cc(OC)ccc43)[C@H]3C[C@@H]1[C@@H]2CO3`, for which the pIC50 in assay [1] and in assay [2] was less than 4.30 in each case.

With `C/C=C1\CN(C(=O)N2C/C(=C\C)[C@@H]3C[C@H]4OC[C@@H]3[C@@H]2C[C@@]42C(=O)N(OC)c3cc(OC)ccc32)[C@H]2C[C@@]3(C(=O)N(OC)c4ccccc43)[C@H]3C[C@@H]1[C@@H]2CO3`, the pIC50 in assay [1] is less than 4.30; in assay [2] it was 4.79.

`C/C=C1\CN2C(=O)[C@]3(c4ccc(OC)cc4/N=N/c4cc(OC)ccc4[C@@]45C[C@H]6[C@H]7CO[C@@H]4C[C@H]7/C(=C/C)CN6C5=O)C[C@H]2[C@H]2CO[C@@H]3C[C@@H]12`: the pIC50 in assay [1] is 4.42; in assay [2], less than 4.30.

`C/C=C1\CN2C(=O)[C@]3(c4ccc(OC)cc4NOC)C[C@H]2[C@H]2CO[C@@H]3C[C@@H]12`: the pIC50 in assay [1] and in assay [2] was less than 4.30 throughout.

Turning to `C/C=C1\CN[C@H]2C[C@@]3(C(=O)N(OC)c4ccccc43)[C@H]3C[C@@H]1[C@@H]2CO3`, the pIC50 in assay [1] and in assay [2] was less than 4.30 in each case.

As to `C/C=C1\CN(C=O)[C@H]2C[C@@]3(C(=O)N(OC)c4cc(OC)ccc43)[C@H]3C[C@@H]1[C@@H]2CO3`, the pIC50 in assay [1] and in assay [2] was less than 4.30 in each case.

For `C/C=C1\CN2C(=O)[C@]3(c4ccc(OC)cc4N)C[C@H]2[C@H]2CO[C@@H]3C[C@@H]12`, the pIC50 in assay [1] and in assay [2] was less than 4.30 in each case.

A word on the pIC50: it is the IC50 on a negative log10 scale, so that one unit is a factor of ten.
